Reference: article PMC12040637 (Iranian Biomedical Journal, 2024)
In brackets after ≈: the same amount, converted by molar mass. Several values for one entry are separate records, joined by “and”; a condition that tells them apart may be missing. Identical values can stand only once.

How the values were obtained:
Hep G2 cells [1] = experiment: MTT cytotoxic assay; assay type: cell-based; settings: for IC50: Homo sapiens, HepG2, 24 h, read-out: Hep G2 cells IC50
Outline: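 Hep G2 cells (Pasteur Institute of Iran) seeded at 10,000 cells/well and grown 24 h at 37 °C, 5% CO2. Extract and fractions were tested at 12.5–200 μg/mL for 24 h. MTT was then added for 4 h at 37 °C, and formazan was dissolved in DMSO and read at 570 nm. IC50 came from plots of growth inhibition against concentration; mean ± SD of triplicates.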

[2] = DPPH radical scavenging activity assay; assay type: biochemical; settings: 30 min at 37 °C, absorbance 517 nm; mean ± SD of triplicate
Outline: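 20 µL of sample (6.25–3200 μg/mL solutions) mixed with 200 µL methanolic DPPH and kept dark at 37 °C for 30 min; absorbance read at 517 nm. Blanks held sample plus MeOH; controls held MeOH plus DPPH. Percent inhibition was calculated from control and blank absorbances. Quercetin was the standard; triplicate runs.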

NO radical scavenging = assay type: biochemical; settings: for NO scavenging ability percentage: 200 μg/mL, mean ± SD of triplicate
Outline: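 Sodium nitroprusside (50 µL, 10 mmol) and 50 µL MeOH were added to 50 µL sample and incubated at 25 °C for 150 min. Then 100 µL Griess reagent was added for 5 min at room temperature, and absorbance was read at 542 nm. Blanks held sample, nitroprusside and MeOH without Griess reagent. Inhibition ratio was calculated from sample, blank and control absorbances; triplicate.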

FRAP assay = assay type: biochemical; settings: absorbance 593 nm; mean ± SD of triplicate
Outline: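 FRAP reagent: 300 mM acetate buffer pH 3.6, 10 mM TPTZ in 40 mM HCl and 20 mM FeCl3·6H2O at 10:1:1, held dark at 37 °C for 10 min. 20 µL sample (6.25–3200 μg/mL solutions) was added to 180 µL pre-warmed reagent; controls held MeOH. Absorbance was read at 593 nm, and the FRAP value was calculated against the control; triplicate analysis.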

Hep G2 cells [3] = experiment: CAA assay; assay type: cell-based; settings: Homo sapiens, HepG2, read-out: CAA IC50
Outline: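 Hep G2 cells seeded at 6 × 10^4 cells/well overnight, then washed three times with PBS. Cells were incubated at 37 °C in treatment medium containing extract at various concentrations plus 25 µM DCFH-DA, then washed with PBS. AAPH was added, and fluorescence (ex 485/em 538 nm) was read every 5 min for 1 h at 37 °C. IC50 is the concentration scavenging 50% of AAPH radicals; quercetin was the standard; triplicates.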

ORAC assay = assay type: biochemical; settings: Trolox equivalents
Outline: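 Blank, Trolox standard or sample (20 µL) in 75 mM potassium phosphate buffer was plated in triplicate with 200 µL of 0.96 µM fluorescein and held at 37 °C for 20 min. AAPH was then added, and fluorescence decay (ex 485/em 538 nm) was recorded every 4.5 min for 2.5 h. Values were expressed as Trolox equivalents.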

[4] = ABTS radical cation scavenging assay; assay type: biochemical; settings: absorbance 734 nm after 15 minutes; mean ± SD of triplicate
Outline: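 ABTS radical cation made by mixing aqueous ABTS diammonium salt with ammonium persulfate, then kept dark at room temperature for 16 h. It was diluted with ethanol to A734 0.70 ± 0.05. 200 µL radical solution was added to 20 µL of samples at a range of concentrations, and A734 was read after 15 min. IC50 reported as mean ± SD of three replicates.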

protease = experiment: Determination of protease inhibition; assay type: biochemical; settings: casein 1%, 25 °C, 10 minutes
Outline: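 Samples prepared at 1–300 µg/mL; 50 µL was combined with 200 µL of 50 mM phosphate buffer, then protease and 1% casein substrate were added. The mixture was incubated at 25 °C for 10 min and stopped with 10% trichloroacetic acid. After 21 min it was centrifuged at 895 ×g for 5 min, and supernatant absorbance was read at 280 nm. IC50 as mean ± SD of three replicates.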

N.N.[Cl][Pt][Cl] [Cisplatin, reference compound]
Hep G2 cells IC50 (Hep G2 cells [1]; MTT, 24 h treatment, mean ± SD): 12.65 ± 0.78 µg/mL

CC1(C)CC[C@]2(C(=O)O)CC[C@]3(C)C(=CC[C@@H]4[C@@]5(C)CC[C@H](O)C(C)(C)[C@@H]5CC[C@]43C)[C@@H]2C1 [Oleanolic acid]
DPPH IC50 [2]: >2000 µg/mL | NO scavenging ability percentage (NO radical scavenging): 48.82 ± 0.91% | NO scavenging ability percentage (NO radical scavenging; listed as oleanolic acid): 48.82% | FRAP IC50 (FRAP assay): 198.86 ± 1.49 µg/mL | IC50 (Hep G2 cells [3]): > 200 µg/mL | ORAC TE (ORAC assay): 0.46 TE | ABTS IC50 [4]: >2000 µg/mL | IC50 (Hep G2 cells [1]): 123 ± 8.84 µg/mL (≈ 270 µM) | cytotoxic effect on the Hep G2 cell line (in words) (Hep G2 cells [1]; MTT): low antiproliferative effect | Protease inhibition IC50 (protease): 28.0 ± 0.2 µg/mL

O=c1c(O)c(-c2ccc(O)c(O)c2)oc2cc(O)cc(O)c12 [Quercetin, quercetin, reference compound]
DPPH IC50 [2]: 26.51 ± 0.06 µg/mL | NO scavenging ability percentage (NO radical scavenging): 89.96 ± 0.01% | FRAP IC50 (FRAP assay): 18.53 ± 0.12 µg/mL | IC50 (Hep G2 cells [3]): 38.9 ± 0.87 µg/mL (≈ 129 µM) | ORAC TE (ORAC assay): 1.06 TE | ABTS IC50 [4]: 26.35 ± 0.03 µg/mL

O=C(/C=C/c1ccc(O)c(O)c1)O[C@H](Cc1ccc(O)c(O)c1)C(=O)O [Rosmarinic acid]
DPPH IC50 [2]: 28.39 ± 0.75 µg/mL | NO scavenging (NO radical scavenging): 71.44 ± 1.04 µg/mL | NO scavenging ability percentage (NO radical scavenging): 71.44 ± 0.37% and 71.44 ± 1.04% | FRAP IC50 (FRAP assay): 31.87 ± 0.67 µg/mL | IC50 (Hep G2 cells [3]): 171 µg/mL (≈ 475 µM) | ORAC TE (ORAC assay): 0.60 TE | ORAC TE (ORAC assay; listed as rosmarinic acid): 0.6 TE | ABTS IC50 [4]: 39.52 ± 0.72 µg/mL | IC50 (Hep G2 cells [1]): 47.8 ± 5.87 µg/mL (≈ 133 µM) | Protease inhibition IC50 (protease): 17.0 ± 0.3 µg/mL

C[C@@H]1O[C@@H](OC[C@H]2O[C@@H](Oc3c(-c4ccc(O)c(O)c4)oc4cc(O)cc(O)c4c3=O)[C@H](O)[C@@H](O)[C@@H]2O)[C@H](O)[C@H](O)[C@H]1O [Rutin, Quercetin-3-O-rutoside]
DPPH IC50 [2]: 33.48 ± 0.52 µg/mL | NO scavenging ability percentage (NO radical scavenging): 81.30 ± 0.37% | FRAP IC50 (FRAP assay): 42.62 ± 0.86 µg/mL | IC50 (Hep G2 cells [3]): > 200 µg/mL | ORAC TE (ORAC assay): 0.83 TE | ABTS IC50 [4]: 87.31 ± 0.68 µg/mL | IC50 (Hep G2 cells [1]): 63.9 ± 0.96 µg/mL (≈ 105 µM) | Protease inhibition IC50 (protease): 22.4 ± 0.1 µg/mL

C[C@H]1[C@H](C)CC[C@]2(C(=O)O)CC[C@]3(C)C(=CC[C@@H]4[C@@]5(C)CC[C@H](O)C(C)(C)[C@@H]5CC[C@]43C)[C@H]12 [Ursolic acid]
DPPH IC50 [2]: >2000 µg/mL | NO scavenging ability percentage (NO radical scavenging): 55.52 ± 0.43% | NO scavenging ability percentage (NO radical scavenging; listed as ursolic acid): 55.52% | FRAP IC50 (FRAP assay): 298.51 ± 1.76 µg/mL | IC50 (Hep G2 cells [3]): 184 ± 9.25 µg/mL (≈ 402 µM) | ORAC TE (ORAC assay): 0.31 TE | ABTS IC50 [4]: >2000 µg/mL | IC50 (Hep G2 cells [1]): > 200 µg/mL | Protease inhibition IC50 (protease): 24.5 ± 0.1 µg/mL
